ChEMBL document CHEMBL4265995, “Chaetolines A and B, Pyrano[3,2- f]isoquinoline Alkaloids from Cultivation of Chaetomium sp. in the Presence of Autoclaved Pseudomonas aeruginosa” (2018)

Legend:
Format in all cases: functional
[1] = tested on: L5178Y; assay: Cytotoxicity against mouse L5178Y cells by MTT assay
In short: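 MTT viability assay on L5178Y mouse lymphoma cells, compared with untreated controls. Negative controls were media containing 0.1% ethylene glycol monomethyl ether/DMSO. Three independent experiments, each in triplicate.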

[2] = tested on: Pseudomonas aeruginosa; assay: Antibacterial activity against Pseudomonas aeruginosa ATCC 27853 after 24 hrs by CLSI method; details: ATCC 27853, 24 h
In short: (§1)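 Broth microdilution in 96-well plates, using a medium of 1.75% w/v acid digest of casein and 0.15% w/v starch. Compounds came from a 10 mg/mL DMSO stock. Serial 2-fold dilutions started at 64 μg/mL, with DMSO diluted along with the compounds (0.64% final at the top concentration). Plates were incubated 24 h at 37 °C and read by visual inspection. Moxifloxacin and rifampicin were the positive controls.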

[3] = tested on: Acinetobacter baumannii; assay: Antibacterial activity against Acinetobacter baumannii BAA1605 after 24 hrs by CLSI method; details: BAA1605, 24 h; in short: as §1
[4] = tested on: Acinetobacter baumannii; assay: Antibacterial activity against Acinetobacter baumannii BAA747 after 24 hrs by CLSI method; details: BAA747, 24 h; in short: as §1
[5] = tested on: Escherichia coli; assay: Antibacterial activity against Escherichia coli ATCC 25922 after 24 hrs by CLSI method; details: ATCC 25922, 24 h; in short: as §1
[6] = tested on: Klebsiella pneumoniae; assay: Antibacterial activity against Klebsiella pneumoniae ATCC 13883 after 24 hrs by CLSI method; details: ATCC 13883, 24 h; in short: as §1
[7] = tested on: Staphylococcus aureus; assay: Antibacterial activity against Staphylococcus aureus ATCC 29213 after 24 hrs by CLSI method; details: ATCC 29213, 24 h; in short: as §1
[8] = tested on: Staphylococcus aureus; assay: Antibacterial activity against Staphylococcus aureus ATCC 700699 after 24 hrs by CLSI method; details: ATCC 700699, 24 h; in short: as §1

MIC [2]	MIC [3]	MIC [4]	MIC [5]	MIC [6]	MIC [7]	MIC [8]	Structure (SMILES)	MIC [1]
> 100 µM	> 100 µM	> 100 µM	> 100 µM	> 100 µM	> 100 µM	> 100 µM	Cc1c2c(c3cc(C)n([C@@H](CC(C)C)C(=O)O)c(=O)c3c1O)C[C@@H](C(C)(C)O)CO2	> 20 µM
> 100 µM	> 100 µM	> 100 µM	> 100 µM	> 100 µM	> 100 µM	> 100 µM	CCC(C)[C@@H](C(=O)O)n1c(C)cc2c3c(c(C)c(O)c2c1=O)OC[C@H](C(C)(C)O)C3 (stereo partly specified)	> 20 µM
